Experimental data as given in ChEMBL document CHEMBL1240506, “Identification and development of novel inhibitors of Toxoplasma gondii enoyl reductase” (J Med Chem, 2010).
pIC50: −log10 of the molar value. ≈ marks a conversion by molar mass, not a printed value.

How the values were obtained:
[1] = system: Toxoplasma gondii; test: Antiparasitic activity against Toxoplasma gondii infected in HFF after 24 hrs by [3H]uracil incorporation assay; format: functional
How it was run: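 Human foreskin fibroblasts were infected with T. gondii tachyzoites and given 1 h to invade before inhibitors were added. Cultures ran 3 days, then 3H-uracil was added for a further day. Parasite growth was read as uracil incorporation by liquid scintillation counting. MIC50 and MIC90 are the concentrations giving 50% and 90% growth inhibition. There were 6 replicate samples per group.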

[2] = system: HFF; test: Toxicity to HFF; format: cell-based; settings: human
How it was run: (§1)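 Host-cell toxicity was tested on non-confluent fibroblast monolayers by 3H-thymidine incorporation, alongside visual inspection of monolayer integrity. Testing ran simultaneously with the parasite inhibition assay, and the highest concentration tested was scored.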

[3] = system: HFF; test: Toxicity to HFF at highest concentration; format: cell-based; settings: human; how it was run: as §1
[4] = target: T1, Enoyl-acyl carrier reductase (Toxoplasma gondii, UniProt Q6UCJ9); test: Inhibition of Toxoplasma gondii enoyl reductase
T1 sequence (Q6UCJ9 whole entry): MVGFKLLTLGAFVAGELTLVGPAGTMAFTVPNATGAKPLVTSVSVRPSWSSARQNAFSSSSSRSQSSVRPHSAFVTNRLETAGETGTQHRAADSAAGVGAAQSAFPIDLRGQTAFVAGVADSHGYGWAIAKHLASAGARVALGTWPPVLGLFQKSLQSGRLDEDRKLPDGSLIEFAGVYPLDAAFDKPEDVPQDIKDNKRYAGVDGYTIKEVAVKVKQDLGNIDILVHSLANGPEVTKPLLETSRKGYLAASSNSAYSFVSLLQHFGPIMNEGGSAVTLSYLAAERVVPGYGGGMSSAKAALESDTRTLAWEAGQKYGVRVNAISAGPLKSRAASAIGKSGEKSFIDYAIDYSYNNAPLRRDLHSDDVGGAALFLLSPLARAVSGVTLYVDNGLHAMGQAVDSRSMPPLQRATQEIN
How it was run: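 Recombinant TgENR (20 nM) was assayed in 100 mM Na/K phosphate pH 7.5, 150 mM NaCl and 100 μM NADH. Compounds were added in DMSO (2% final), and reactions were started at 25°C with 100 μM crotonyl-CoA. NADH consumption was followed at 340 nm.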

`Oc1ccc(Oc2ccccc2)c(O)c1` was tested, and the MIC50 [1] was over 6 µM, the MIC90 [1] was over 6 µM and the Activity [2] was 6 µM. The Activity [3] was “Non-toxic”.
Work on `CC(=O)Nc1ccccc1Oc1ccc(Cl)cc1O` yielded an MIC50 [1] of over 24 µM and an MIC90 [1] of over 24 µM.
Compound `NC(=O)c1ccc(Cn2ccc(OCc3ccccc3)cc2=O)c(Cl)c1` has an MIC50 [1] of over 24 µM and an MIC90 [1] of over 24 µM.
Work on `Nc1ccc(/C=C/C(=O)NCc2ccccc2N)cn1` yielded an MIC50 [1] of over 6 µM, an MIC90 [1] of over 6 µM and an Activity [2] of over 6 µM. The Activity [3] was “Non-toxic”.
Compound `CCCc1cc(O)c(Oc2ccc(C#N)cc2)c(O)c1` has an MIC50 [1] of over 6 µM, an MIC90 [1] of over 6 µM and an Activity [2] of 3 µM. The Activity [3] was “Non-toxic”.
With `CCCc1ccc(Oc2ccc([N+](=O)[O-])cc2)c(O)c1` the pIC50 [4] was over 7.70, the MIC50 [1] was 6 µM (≈ 1.64 µg/mL) and the MIC90 [1] was over 6 µM. The Activity [2] was over 6 µM and the Activity [3] was “Non-toxic”.
`CCCc1cc(O)c(Oc2ccc(C#N)cc2Cl)c(O)c1` gave a pIC50 [4] of over 7.70, an MIC50 [1] of 15 µM (≈ 4.56 µg/mL) and an MIC90 [1] of 22 µM (≈ 6.68 µg/mL). The Activity [3] was “Non-toxic”.
Compound `O=c1cc(OCc2ccccc2)ccn1Cc1ccc([N+](=O)[O-])cc1Cl` has a pIC50 [4] of under 4.70, an MIC50 [1] of 3 µM (≈ 1.11 µg/mL) and an MIC90 [1] of 15 µM (≈ 5.56 µg/mL). For the same compound, the Activity [3] was “Non-toxic”.
Compound `CCCc1ccc(Oc2cccc(Cl)c2)c(O)c1` has an MIC50 [1] of over 6 µM, an MIC90 [1] of over 6 µM and an Activity [2] of over 6 µM. For the same compound, the Activity [3] was “Non-toxic”.
In the case of `Oc1cc(Cl)ccc1Oc1cccnc1`, the pIC50 [4] was 5.55, the MIC50 [1] was over 6 µM and the MIC90 [1] was over 6 µM. For the same compound, the Activity [2] was over 6 µM and the Activity [3] was “Non-toxic”.
For `N#Cc1ccc(Cn2ccc(OCc3ccccc3)cc2=O)c(Cl)c1`, the pIC50 [4] was under 4.70, the MIC50 [1] was 18 µM (≈ 6.31 µg/mL) and the MIC90 [1] was 23 µM (≈ 8.07 µg/mL). For the same compound, the Activity [3] was “Non-toxic”.
`CCCc1ccc(Oc2ccc(N)cc2)c(O)c1` was tested, and the pIC50 [4] was over 7.70, the MIC50 [1] was 6 µM (≈ 1.46 µg/mL) and the MIC90 [1] was over 6 µM. The Activity [2] was 3 µM and the Activity [3] was “Non-toxic”.
`CCCc1ccc(Oc2ccc([N+](=O)[O-])cc2[N+](=O)[O-])c(O)c1` gave a pIC50 [4] of over 7.70, an MIC50 [1] of 2 µM (≈ 0.637 µg/mL) and an MIC90 [1] of 6 µM (≈ 1.91 µg/mL). For the same compound, the Activity [2] was under 1.5 µM and the Activity [3] was “Non-toxic”.
`C/C=C/C=C/C(=O)Nc1ccc(Oc2ccc(Cl)cc2O)cc1` gave a pIC50 [4] of under 5.70, an MIC50 [1] of 6 µM (≈ 1.98 µg/mL) and an MIC90 [1] of over 6 µM. It also gave an Activity [2] of 6 µM.
`C/C=C/C=C/C(=O)Nc1ccc(Oc2ccc(Cl)cc2Cl)c(O)c1` was tested, and the pIC50 [4] was 5.70, the MIC50 [1] was 14 µM (≈ 5.1 µg/mL) and the MIC90 [1] was 22 µM (≈ 8.01 µg/mL). For the same compound, the Activity [3] was “Non-toxic”.
For `O=c1[nH]c2ccccc2n1S(=O)(=O)c1ccc([N+](=O)[O-])cc1`, the MIC50 [1] was over 24 µM and the MIC90 [1] was over 24 µM.
For `Nc1ccccc1CNC(=O)COc1ccc([N+](=O)[O-])cc1`, the MIC50 [1] was over 24 µM and the MIC90 [1] was over 24 µM.
`Oc1ccc(Oc2ccc(Cl)cc2O)cc1` showed an MIC50 [1] of over 6 µM, an MIC90 [1] of over 6 µM and an Activity [2] of over 6 µM. The Activity [3] was “Non-toxic”.
In the case of `CCCc1cc(O)c(Oc2ccc(-c3nn[nH]n3)cc2)c(O)c1`, the MIC50 [1] was over 24 µM, the MIC90 [1] was over 24 µM and the Activity [3] was “Non-toxic”.
With `CCCc1ccc(Oc2cccc(B(O)O)c2)c(O)c1` the pIC50 [4] was 6.76, the MIC50 [1] was 5 µM (≈ 1.36 µg/mL) and the MIC90 [1] was 6 µM (≈ 1.63 µg/mL). For the same compound, the Activity [2] was over 6 µM and the Activity [3] was “Non-toxic”.
`Nc1ccc(Nc2ccccc2)c(N)c1` showed an MIC50 [1] of over 6 µM, an MIC90 [1] of over 6 µM and an Activity [2] of under 1.5 µM. For the same compound, the Activity [3] was “Non-toxic”.
For `CCCc1cc(O)c(Oc2ccc(C#N)cc2Cl)c(OC)c1`, the MIC50 [1] was over 6 µM, the MIC90 [1] was over 6 µM and the Activity [2] was over 6 µM. The Activity [3] was “Non-toxic”.
For `Oc1cc(Cl)ccc1Oc1ccccc1`, the MIC50 [1] was 5 µM (≈ 1.1 µg/mL), the MIC90 [1] was over 6 µM and the Activity [2] was over 6 µM. The Activity [3] was “Non-toxic”.
For `Nc1ncccc1C(=O)Nc1cc(Cl)ccc1Oc1ccccc1`, the pIC50 [4] was under 4.70, the MIC50 [1] was 17 µM (≈ 5.78 µg/mL) and the MIC90 [1] was 24 µM (≈ 8.15 µg/mL). For the same compound, the Activity [3] was “Non-toxic”.
Compound `O=c1[nH]c2ccccc2n1-c1ccc([N+](=O)[O-])c(Cl)c1` has an MIC50 [1] of over 24 µM and an MIC90 [1] of over 24 µM.
In the case of `CC(C)(C)C(=O)Nc1cc(Cl)ccc1Oc1ccccc1`, the MIC50 [1] was over 6 µM, the MIC90 [1] was over 6 µM and the Activity [2] was over 6 µM. For the same compound, the Activity [3] was “Non-toxic”.
For `O=c1cc(OCc2ccccc2)ccn1Cc1ccccc1Cl`, the pIC50 [4] was under 4.70, the MIC50 [1] was 7 µM (≈ 2.28 µg/mL) and the MIC90 [1] was 15 µM (≈ 4.89 µg/mL). For the same compound, the Activity [3] was “Non-toxic”.
